Data set [1] in a line: Intrinsic clearance in human liver microsomes measured after 1 hr. The format is ADME, Microsome. Conditions: read-out: CLH. Summed up: (§1)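 Compound incubated 1 h with mouse, rat, dog, monkey or human liver microsomes. Derived values were the elimination rate constant k, the elimination half-life T1/2 and the intrinsic clearance CLint.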
(In general: Microsomes from liver hold many membrane-bound enzymes, among them those of drug oxidation.)

In data set [2] the test system is MDA-MB-468. In words: Induction of apoptosis in human MDA-MB-468 cells assessed as late apoptotic cells at 1 uM measured after 72 hrs by Annexin V-FITC/propidium iodide staining based flow cytometry (reference value: 0.78%). The format is functional.
The nature of data set [3]: Intrinsic clearance in mouse liver microsomes measured after 1 hr. The format is ADME, Microsome. The following applies: read-out: CLH. Summed up: as §1
The nature of data set [4]: Elimination rate constant in mouse liver microsomes measured after 1 hr. The format is ADME, Microsome. Summed up: as §1
A short description of data set [5]: Elimination half life in monkey liver microsomes measured after 1 hr. The format is ADME, Macaca mulatta, Microsome. The following applies: rhesus monkey, read-out: beta t1/2. Summed up:
as §1

Data set [6] in a line: Toxicity in Sprague-Dawley rat assessed as change in body weight at 1000 mg/kg, po administered as single dose measured on day 4 (reference value: 280 +/- 12 g). The format is organism-based. Conditions: in vivo, 96 h, time 4 day.
The nature of data set [7]: Elimination half life in human liver microsomes measured after 1 hr. The format is ADME, Microsome. Conditions: read-out: beta t1/2. Summed up: as §1
Data set [8] in a line: Elimination rate constant in dog liver microsomes measured after 1 hr. The format is ADME, Canis lupus familiaris, Microsome. Summed up: as §1
The nature of data set [9]: Elimination rate constant in human liver microsomes measured after 1 hr. The format is ADME, Microsome. Summed up: as §1
Data set [10] has as its system MDA-MB-468. In words: Induction of apoptosis in human MDA-MB-468 cells assessed as viable cells at 1 uM measured after 72 hrs by Annexin V-FITC/propidium iodide staining based flow cytometry (reference value: 95.2%). The following applies: read-out: Activity. The format is functional. Background: Flow cytometry measures light scatter and fluorescence of single cells or particles in a stream.

Data set [11] can be described thus: Intrinsic clearance in monkey liver microsomes measured after 1 hr. The format is ADME, Macaca mulatta, Microsome. Conditions: rhesus monkey, read-out: CLH. Summed up: as §1
Data set [12] concerns the target Poly [ADP-ribose] polymerase 1 (Homo sapiens, UniProt P09874). As to the kind of experiment: Inhibition of PARP1 (unknown origin). Summed up:
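PARP-1 and PI3Kα enzyme inhibition. IC50 taken from dose-response curves and given as mean ± SD of three independent experiments.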

A short description of data set [13]: Intrinsic clearance in rat liver microsomes measured after 1 hr. Conditions: read-out: CLH. The format is ADME, Microsome. Summed up:
as §1

Data set [14] in a line: Apparent permeability across apical to basolateral side in human Caco2 cells at 5 uM measured after 120 mins. The format is ADME, cell-based. The following applies: Caco-2. Summed up:
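Bidirectional permeability run, apical-to-basolateral and basolateral-to-apical. Test compound at 5 µM, incubated 120 min. Papp (10^-6 cm/s), recovery (%) and efflux ratio reported as the mean of two experiments.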

Data set [15] can be described thus: Toxicity in MDA-MB-468 cells xenografted BALB/c mouse assessed as change in body weight at 50 mg/kg, ip administered every two days for 34 days measured at 2 days interval during compound dosing. Conditions: in vivo, 816 h.

Molecules are shown by their SMILES.

For orientation: IC50 means the concentration needed to halve the response being measured. What is called Papp A→B is the apparent permeability from the apical to the basolateral side of a cell layer.

Poly [ADP-ribose] polymerase 1, sequence (P09874 whole entry): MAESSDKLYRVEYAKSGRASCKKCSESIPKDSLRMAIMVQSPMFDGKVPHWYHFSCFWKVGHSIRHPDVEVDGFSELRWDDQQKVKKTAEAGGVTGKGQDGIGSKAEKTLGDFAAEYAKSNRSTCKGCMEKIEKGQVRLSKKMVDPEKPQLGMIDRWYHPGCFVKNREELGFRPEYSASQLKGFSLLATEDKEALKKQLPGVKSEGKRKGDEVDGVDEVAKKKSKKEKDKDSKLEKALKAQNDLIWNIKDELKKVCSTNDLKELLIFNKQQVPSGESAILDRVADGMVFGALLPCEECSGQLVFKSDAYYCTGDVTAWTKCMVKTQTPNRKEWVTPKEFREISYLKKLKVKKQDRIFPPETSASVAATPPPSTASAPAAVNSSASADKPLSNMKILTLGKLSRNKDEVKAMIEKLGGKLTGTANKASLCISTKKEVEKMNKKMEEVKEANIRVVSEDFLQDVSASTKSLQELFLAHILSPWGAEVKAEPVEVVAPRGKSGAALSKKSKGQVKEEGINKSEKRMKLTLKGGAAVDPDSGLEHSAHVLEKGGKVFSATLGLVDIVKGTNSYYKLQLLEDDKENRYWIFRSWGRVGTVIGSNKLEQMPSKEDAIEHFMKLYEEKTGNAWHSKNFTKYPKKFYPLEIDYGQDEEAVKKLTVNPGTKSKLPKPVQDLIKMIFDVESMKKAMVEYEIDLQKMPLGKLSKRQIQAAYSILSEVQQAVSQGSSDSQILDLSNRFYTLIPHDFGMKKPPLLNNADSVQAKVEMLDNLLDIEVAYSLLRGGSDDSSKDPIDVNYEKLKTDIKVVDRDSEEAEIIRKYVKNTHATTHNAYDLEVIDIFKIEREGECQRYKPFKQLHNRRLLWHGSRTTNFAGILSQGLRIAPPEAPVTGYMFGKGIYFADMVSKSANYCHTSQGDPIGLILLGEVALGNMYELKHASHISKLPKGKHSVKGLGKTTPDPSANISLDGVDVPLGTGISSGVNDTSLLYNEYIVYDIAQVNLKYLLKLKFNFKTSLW

`NC(=O)c1cccc2cc(C(=O)N3CCN(c4nc(-c5cnc(NC(=O)CN6CCOCC6)cc5C(F)(F)F)nc(N5CCOCC5)n4)CC3)oc12`: the microsomal CLint in data set [1] was found to be 14.7 µL/min/mg; in [3] it was 79.7 µL/min/mg; in [11] it was 30.7 µL/min/mg; in data set [13], 32.9 µL/min/mg. Further, the Activity is on record as 13.5% in data set [2], 272 g in data set [6] and “Non-Toxic” in data set [15]. The k el at 1 h in [4] is 0.000663 s⁻¹; in [8] it was 0.000245 s⁻¹; in data set [9], 0.000122 s⁻¹. Also, the half-life in data set [5] stood at 0.985 h; in data set [7], 1.78 h. Also, the viability at 1 µM in data set [10] was 67.2%. For the same molecule, the IC50 in data set [12] is 13.8 nM. The Papp A→B at 2 h, 5 µM in data set [14] was 8.42 ×10⁻⁶ cm/s.

The values are drawn from ChEMBL document CHEMBL4732120, “Discovery of novel PARP/PI3K dual inhibitors with high efficiency against BRCA-proficient triple negative breast cancer” (Eur J Med Chem, 2021).
